OPRM1-OPRD1 inv: inverse agonists of human mu-delta opioid receptor heterodimerization. 340,000 tested, 0.21% active. P35372+P41143. inhibition, % at 9.3 µM. cell-based MOR-DOR heterodimer luminescence, inverse agonism; in the data active means inhibition above about 22%, passing the limit was not always enough;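 further: 0% = cells with DMSO and 100% = wells without cells with DMSO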
HTR5A inv ag: HTR5A inverse agonism, opioid heterodimer counter-screen. P47898. HTR5A cell line, luminescence. inhibition, % at 9.3 µM. 340,000 tested, 0.083% active; in the data active means inhibition mostly above about 23%, no sharp cut-off; inactive means mostly below about 18%;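 further: 0% = cells with DMSO and 100% = no-cell wells with DMSO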
Target sequence (P47898 whole entry, looked up): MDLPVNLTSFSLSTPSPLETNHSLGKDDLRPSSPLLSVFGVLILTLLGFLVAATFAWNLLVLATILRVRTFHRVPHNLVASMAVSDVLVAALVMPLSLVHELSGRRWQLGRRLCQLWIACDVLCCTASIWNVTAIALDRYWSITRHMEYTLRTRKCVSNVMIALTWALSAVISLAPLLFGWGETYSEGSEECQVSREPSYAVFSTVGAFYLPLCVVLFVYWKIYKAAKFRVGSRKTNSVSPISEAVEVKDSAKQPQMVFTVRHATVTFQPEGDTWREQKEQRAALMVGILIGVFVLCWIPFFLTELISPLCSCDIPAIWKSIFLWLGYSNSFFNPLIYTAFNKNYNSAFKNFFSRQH
Arr AP2 block: human beta-arrestin and AP2 interaction inhibition | FITC-arrestin peptide / GST-AP2 beads, flow cytometry; AP2 beta2 appendage carries R879A mutation | inhibition, % at 10 µM | 340,000 tested, 0.31% active;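 active means inhibition above a set limit, near 3 SD of compounds lacking own fluorescence, cut at about 54% in these data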;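 further: plate controls were DMSO wells for no effect and 5 µM unlabelled arrestin peptide for full effect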
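System: GST-AP2 R879A glutathione beads. Medium: PBS with 0.05% Tween 20 and 0.1% BSA. Also added: FITC-arrestin peptide, 50 nM. Incubation: 12 min plus 1 h, RT. Measured by: high-throughput flow cytometry of beads, ex 488, em 535 nm. Evaluation: percent drop in bead-associated FITC signal.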
HTR5A ag: activates human HTR5A in OPRM1-OPRD1 agonist counter-screen. 340,000 tested, 0.61% active. AID 504692. activation, % at 9.3 µM. P47898. HTR5A agonist assay, luminescence, cell-based; in the data active means activation mostly above about 9.5%, no sharp cut-off; inactive means mostly below about 7.6%;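 further: 0% = cells with vehicle only and 100% = reference agonist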
MOR-DOR ag: OPRM1-OPRD1 heterodimerization agonism | P35372+P41143 | activation, % at 9.3 µM | 340,000 tested, 0.3% active | cells, luminescence; in the data active means activation above about 18%;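 further: 0% = vehicle-treated cells and 100% = reference agonist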
DAGLB inhibitor: diacylglycerol lipase beta (human) inhibition; Q8NCG7; HEK293T DAGLB membrane lysate, EnzChek fluorogenic substrate; inhibition, % at 5.17 µM; 340,000 tested, 0.059% active; in the data active means inhibition above about 34%;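 further: 0% = enzyme with vehicle and 100% = wells lacking enzyme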
DAGLB confirm: DAGLB (human) inhibition, confirmation screen; 190 tested, 73% active; AID 504445; inhibition, % at 5.17 µM; shares compounds with DAGLB inhibitor; HEK293T DAGLB membrane lysate, EnzChek fluorogenic substrate;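 active means mean inhibition over triplicate wells above a set limit taken from the primary lipase screen, cut at about 34% in these data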;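 further: 0% = DAGLB with DMSO and 100% = wells lacking DAGLB enzyme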
Arr AP2 CP1: blocks beta-arrestin peptide binding to human AP2; inhibition, % at 10 µM; 1,300 tested, 2% active; GST-AP2 beads, FITC arrestin peptide binding, flow cytometry; GST-fused beta2-adaptin appendage, R879A mutant; AID 504908; shares compounds with Arr AP2 block;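 active means inhibition above a set limit, roughly 3 SD of non-fluorescent compound noise, cut at about 38% in these data; inactive means inhibition at or below that limit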;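 further: loss of bead fluorescence from 50 nM FITC arrestin peptide bound to appendage; 0% = negative control wells and 100% = excess unlabelled arrestin peptide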
GST-FITC bead: disrupts GST binding to glutathione beads, arrestin-AP2 artifact. shares compounds with Arr AP2 block. GST-fluorescein binding to GSH beads, fluorescence, counter-screen. inhibition, % at 10 µM. 1,300 tested, 2% active. AID 588338;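 active means inhibition above 50%, about 3 SD of the inhibition seen with non-fluorescent compounds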;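 further: fluorescein maleimide labelled GST captured on 4 micron glutathione beads; higher means more loss of bead fluorescence from quenching or blocked binding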
Starred values were filed as active, the others as inactive; nt = no result shown. Compounds with a hit are over-represented: about 1.4% of the library has one in this group of screens.

SMILES	OPRM1-OPRD1 inv	HTR5A inv ag	Arr AP2 block	HTR5A ag	MOR-DOR ag	DAGLB inhibitor	DAGLB confirm	others
N#C/C(=C/c1ccc(O)c(O)c1)C(=O)NCc1ccc(Cl)cc1	15	12	39	-5	-3	45*	24
Cc1ccc(-n2c(O)c(/C=N/Nc3ccc(S(=O)(=O)N4CCOCC4)cc3[N+](=O)[O-])c3ccccc3c2=O)c(C)c1	-10	28	23	-10	2	35*	46*
Nc1nc(-c2ccccc2)c(N=Nc2cccnc2)s1	-6	10	-3	-4	1	51*	50*
CCN1C(=O)[C@H]2[C@@H](c3ccc(C)cc3)N[C@]3(CCCN(Cc4ccco4)C3=O)[C@H]2C1=O	nt	nt	nt	nt	nt	1	nt
O=C(O)c1ccccc1NS(=O)(=O)c1ccc(NNC(=S)Nc2ccc(OC(F)F)cc2)c([N+](=O)[O-])c1	19	3	62*	-1	-4	52*	67*	Arr AP2 CP1=-2;GST-FITC bead=-5
Cc1ccc(S(=O)(=O)N(C)c2ccc(C(=O)NCC(c3ccccc3)N3CCCC3)cc2)cc1 (stereo unspecified)	nt	nt	nt	nt	nt	-2	nt
Cc1cccc(-c2cc(C(=O)Nc3cccnc3)c3ccccc3n2)c1	-37	-12	13	0	5	1	nt
Cn1c(N)c(C(=O)COC(=O)CNC(=O)c2ccccc2)c(=O)n(C)c1=O	0	-15	-9	4	0	1	nt
Cc1ccc([N+](=O)[O-])cc1NC(=O)c1ccc2c(c1)OCO2	6	12	-2	-5	-1	-2	nt
Cc1ccc(OCCSc2nc3ccccc3n2CC(=O)O)cc1C	1	4	54*	-1	0	2	nt	Arr AP2 CP1=-1;GST-FITC bead=-3
O=C(c1ccc(CNS(=O)(=O)c2ccc(F)cc2)cc1)N1CCCCCC1	nt	nt	nt	nt	nt	0	nt
Brc1ccc(N/N=C(/N=Nc2nn[nH]n2)c2ccccc2)cc1	-9	-21	12	7	2	46*	78*
COc1cccc(C(=O)NNc2c3ccccc3nc3ccccc23)c1	14	17	4	-4	-3	45*	44*
O=C(O)c1cc(S(=O)(=O)Nc2cc(Cl)ccc2Oc2ccccc2)ccc1O	16	11	-13	-3	-4	39*	38*
CC1CN(C(=S)Nc2ccccc2)C(C)CN1C=O (stereo unspecified)	13	17	-21	-4	-3	2	nt
C[C@@H]1CN([C@H](C)CO)C(=O)CCCn2cc(nn2)CO[C@H]1CN(C)C(=O)Nc1cccc(Oc2ccccn2)c1	nt	nt	nt	nt	nt	-1	nt
CCN(CC)c1ccc(N=Nc2nn(C)c(C)c2[N+](=O)[O-])cc1	15	29	6	-9	-3	44*	46*
O=C(NC(C(=O)N/N=C/c1cccc2ccccc12)c1n[nH]c(=O)c2ccccc12)c1ccccc1 (stereo unspecified)	10	10	2	7	-2	39*	40*
O=[N+]([O-])c1cc(-c2ccccc2)cc([N+](=O)[O-])c1O	30	10	28	-3	-7	43*	53*
COc1cc(/C=C2/C(=O)NN(c3ccc(C)c(Cl)c3)C2=O)cc([N+](=O)[O-])c1O	13	9	3	-2	-2	39*	38*
COC(=O)c1ccccc1NCc1cc(=O)oc2cc(O)c(O)cc12	-4	-2	9	1	1	48*	34*
CC12CCC(=O)N1C(C(=O)OCC(=O)Nc1ccc(S(N)(=O)=O)cc1)CS2 (stereo unspecified)	9	33	0	2	-2	-3	nt	Arr AP2 CP1=-1;GST-FITC bead=-5
CC1(C)CCCN(C(=O)c2ccc3c(c2NCCO)C(=O)c2ccccc2C3=O)C1	-47	2	-6	-4	8	41*	45*
O=C1S/C(=C\c2ccc(O)c([N+](=O)[O-])c2)C(=O)N1c1ccccc1Cl	24	-6	-19	2	-5	36*	45*
CC1=NN(c2ccccc2)C(=O)C1N=Nc1ccc(N)cc1 (stereo unspecified)	-25	25	5	-1	4	35*	38*
SMILES	OPRM1-OPRD1 inv	HTR5A inv ag	Arr AP2 block	HTR5A ag	MOR-DOR ag	DAGLB inhibitor	DAGLB confirm	others
CCN(CCCNc1cc2c(c(N)c1S(=O)(=O)O)C(=O)c1ccccc1C2=O)c1ccccc1	nt	nt	nt	nt	nt	36*	39*
CCN(Cc1ccccc1)c1ccc(N=Nc2nn(C)c(C)c2[N+](=O)[O-])cc1	24	23	-2	-7	-5	59*	56*
Cc1ccc(S(=O)(=O)N2CCCC2CNC(=O)C(=O)NCc2ccc3c(c2)OCO3)cc1 (stereo unspecified)	nt	nt	nt	nt	nt	-7	nt
CCn1c2ccccc2c2cc(NC(=O)CSc3nnc(-c4ccc(OC)c(OC)c4)n3N)ccc21	2	-31	0	11	0	0	nt
COc1ccccc1/C=N\Nc1ccccc1[N+](=O)[O-]	-2	0	19	1	0	35*	37*
CCN(CC)c1c([N+](=O)[O-])c(=O)n(C)c2ccccc12	-5	-5	10	2	1	-2	nt
CCOC(=O)c1sc(NNC(=O)c2ccc(C)cc2)nc1C	2	-16	-6	0	0	0	nt
Oc1ccc(C[C@H]2CNC(=S)N2CC2CCCN2C[C@H](Cc2ccc(O)cc2)N2C[C@H](Cc3ccc(O)cc3)N(CC3CCCCCC3)C2=S)cc1 (stereo partly specified)	-17	-20	6	5	4	21	nt
COc1cc([N+](=O)[O-])cc(/C=N/NC(=O)c2ccc(NC(=O)c3ccc(C)cc3)cc2)c1O	-2	-17	9	6	0	7	nt
Cc1cc(C)c(C)c(S(=O)(=O)N2CCN(C(=O)c3ccco3)CC2)c1C	nt	nt	5	nt	nt	nt	nt
COc1ccc(N/C=C2\C(=O)CCc3c2oc2cc(Cl)c(O)c(Cl)c32)cc1	14	-28	-22	7	-3	36*	38*
COc1cc(C=NNc2ccc(S(=O)(=O)Nc3ccccc3C(=O)O)cc2[N+](=O)[O-])ccc1O	11	22	-3	-6	-2	39*	50*
COc1ccc(NCc2nnc(SCC(=O)c3ccc(OC)cc3)o2)cc1	-4	-5	-2	1	1	1	nt
O=C(Nc1cccc(Cl)c1)Nc1cnccn1	20	12	-4	-5	-4	1	nt	Arr AP2 CP1=-2;GST-FITC bead=2
COc1ccccc1N=Nc1nc(-c2ccccc2)c(-c2ccccc2)[nH]1	19	26	4	-10	-3	40*	50*
CCOC(=O)C1=C(COC(=O)CCOc2ccc(C)cc2)NC(=O)NC1C (stereo unspecified)	6	-8	12	3	-1	-2	nt	Arr AP2 CP1=-5;GST-FITC bead=-11
CN(C)c1ccc(N=Nc2ccccc2C(=O)OCC(=O)NCC2CCCCC2)cc1	7	22	-8	-1	-1	39*	43*

Bioassay records deposited in PubChem by several laboratories.
